Assays:
[1] = Immunostimulatory activity in C57BL/6 mouse BMDC assessed as increase in mean fluorescence intensity of CD86 expression at 10 ug relative to untreated control; assay type: functional
Outline: (§1)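 Bone marrow stem cells from C57Bl/6 J mice grown 6 days in IMDM with 5% FBS, penicillin/streptomycin, glutamax, 2-mercaptoethanol and 20 ng/ml GM-CSF, 37 °C, 5% CO2. Seeded at 5 × 10^5 cells/mL and pulsed with formulations holding 10 µg saponin (cholesterol/phosphatidylcholine film hydration); LPS 10 µg/mL positive control. After 48 h, flow cytometry gated on propidium iodide-negative CD11c+ cells. MFI divided by medium-only MFI. Run 1–3 times.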

[2] = Immunostimulatory activity in C57BL/6 mouse BMDC assessed as increase in mean fluorescence intensity of MHC class2 expression at 10 ug relative to untreated control; assay type: functional; outline: as §1

## COC(=O)[C@H]1O[C@@H](O[C@H]2CC[C@]3(C)[C@H]4C(=O)C=C5[C@@H]6C[C@@](C)(C(=O)O)CC[C@]6(C)CC[C@@]5(C)[C@]4(C)CC[C@H]3C2(C)C)[C@H](O[C@@H]2O[C@H](C(=O)O)[C@@H](O)[C@H](O)[C@H]2O)[C@@H](O)[C@@H]1O
[1]
  fold change (FC): 0.9
[2]
  fold change (FC): 1.5

## CC1(C)CC[C@]2(C(=O)O[C@H]3O[C@H](CO)[C@@H](O)[C@H](O)[C@@H]3O[C@H]3O[C@H](CO)[C@@H](O)[C@H](O)[C@@H]3O[C@H]3O[C@H](CO)[C@@H](O)[C@H](O)[C@@H]3O)CC[C@]3(C)C(=CC[C@@H]4[C@@]5(C)CC[C@H](O[C@H]6O[C@H](CO)[C@@H](O)[C@H](O)[C@@H]6O[C@H]6O[C@H](CO)[C@@H](O)[C@H](O)[C@@H]6O[C@H]6O[C@H](CO)[C@@H](O)[C@H](O)[C@@H]6O)C(C)(C)[C@@H]5CC[C@]43C)[C@@H]2C1
[1]
  fold change (FC): 0.9
[2]
  fold change (FC): 1

## CC1(C)CC[C@]2(C(=O)O[C@H]3O[C@H](CO[C@H]4O[C@H](CO)[C@@H](O)[C@H](O)[C@@H]4O)[C@@H](O)[C@H](O[C@H]4O[C@H](CO)[C@@H](O)[C@H](O)[C@@H]4O)[C@@H]3O)CC[C@]3(C)C(=CC[C@@H]4[C@@]5(C)CC[C@H](O[C@H]6O[C@H](CO[C@H]7O[C@H](CO)[C@@H](O)[C@H](O)[C@@H]7O)[C@@H](O)[C@H](O[C@H]7O[C@H](CO)[C@@H](O)[C@H](O)[C@@H]7O)[C@@H]6O)C(C)(C)[C@@H]5CC[C@]43C)[C@@H]2C1
[1]
  fold change (FC): 2
[2]
  fold change (FC): 1.3

## CC1(C)CC[C@]2(C(=O)O)CC[C@]3(C)C(=CC[C@@H]4[C@@]5(C)CC[C@H](O[C@H]6O[C@H](CO)[C@@H](O)[C@H](O)[C@@H]6O[C@H]6O[C@H](CO)[C@@H](O)[C@H](O)[C@@H]6O)C(C)(C)[C@@H]5CC[C@]43C)[C@@H]2C1
[1]
  fold change (FC): 1.2
[2]
  fold change (FC): 1.6

## COC(=O)[C@H]1O[C@@H](O[C@H]2[C@H](O[C@H]3CC[C@]4(C)[C@H]5C(=O)C=C6[C@@H]7C[C@@](C)(C(=O)O)CC[C@]7(C)CC[C@@]6(C)[C@]5(C)CC[C@H]4C3(C)C)O[C@H](C(=O)O)[C@@H](O)[C@@H]2O)[C@H](O)[C@@H](O)[C@@H]1O
[1]
  fold change (FC): 0.9
[2]
  fold change (FC): 1.4

## COC(=O)[C@H]1O[C@@H](O[C@H]2[C@H](O[C@H]3CC[C@]4(C)[C@H]5C(=O)C=C6[C@@H]7C[C@@](C)(C(=O)O)CC[C@]7(C)CC[C@@]6(C)[C@]5(C)CC[C@H]4C3(C)C)O[C@H](C(=O)OC)[C@@H](O)[C@@H]2O)[C@H](O)[C@@H](O)[C@@H]1O
[1]
  fold change (FC): 0.9
[2]
  fold change (FC): 1.1

## COC(=O)[C@H]1O[C@@H](O[C@H]2[C@H](O[C@H]3CC[C@]4(C)[C@H]5C(=O)C=C6[C@@H]7C[C@@](C)(C(=O)O[C@@H]8O[C@H](CO)[C@@H](O)[C@H](O)[C@H]8O)CC[C@]7(C)CC[C@@]6(C)[C@]5(C)CC[C@H]4C3(C)C)O[C@H](C(=O)O)[C@@H](O)[C@@H]2O)[C@H](O)[C@@H](O)[C@@H]1O
[1]
  fold change (FC): 1
[2]
  fold change (FC): 1.1

## CC1(C)CC[C@]2(C(=O)O)CC[C@]3(C)C(=CC[C@@H]4[C@@]5(C)CC[C@H](O[C@H]6O[C@H](CO)[C@@H](O)[C@H](O)[C@@H]6O[C@H]6O[C@H](CO)[C@@H](O)[C@H](O)[C@@H]6O[C@H]6O[C@H](CO)[C@@H](O)[C@H](O)[C@@H]6O)C(C)(C)[C@@H]5CC[C@]43C)[C@@H]2C1
[1]
  fold change (FC): 0.8
[2]
  fold change (FC): 1.1

## COC(=O)[C@H]1O[C@@H](O[C@H]2CC[C@]3(C)[C@H]4C(=O)C=C5[C@@H]6C[C@@](C)(C(=O)O[C@@H]7O[C@H](CO)[C@@H](O)[C@H](O)[C@H]7O)CC[C@]6(C)CC[C@@]5(C)[C@]4(C)CC[C@H]3C2(C)C)[C@H](O[C@@H]2O[C@H](C(=O)O)[C@@H](O)[C@H](O)[C@H]2O)[C@@H](O)[C@@H]1O
[1]
  fold change (FC): 1.3
[2]
  fold change (FC): 1.3

From ChEMBL document CHEMBL1152501, “Mannosylated saponins based on oleanolic and glycyrrhizic acids. Towards synthetic colloidal antigen delivery systems” (2009)
